In PubChem BioAssay:
Calls of active or inactive are those of the source.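 The calls were made as follows, unless noted: active = duplicate-averaged activation above buffer control mean plus 5 SD of those controls; inactive = the rest.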

What was measured:
[1] = thallium flux activation in parental CHO cells, counter-screen for KCNQ1 potentiator project (AID 493006); details: parental CHO-K1 cells, FluxOR thallium flux, at 10 µM; hits give high values
Summary of the method: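 Assay system: Untransfected host CHO-K1 cells with FluxOR thallium dye | Probe or stimulus: Potassium/thallium depolarization pulse | Schedule: Overnight 37 °C plating, 90 min RT dye, 20 min compound | Detection: Kinetic thallium-flux fluorescence | Read-out: Max-minus-min fluorescence over baseline, percent of buffer-to-R-L3 span | Benchmarks: Low control buffer, high control R-L3 activator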

[2] = target: Potassium voltage-gated channel subfamily KQT member 1 (Homo sapiens) (UniProt P51787); assay: KCNQ1 potassium channel potentiators, confirmation, FluxOR thallium flux, CHO cells, duplicates (AID 493007;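 active = potentiation averaged over duplicate wells exceeding buffer-only control mean by more than 3 SD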;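 as to outcome: cells depolarized by a potassium plus thallium sulfate stimulus after compound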); details: KCNQ1 cell line, FluxOR thallium flux fluorescence, at 10 µM; hits give high values, % of reference activator effect, buffer zero
Sequence of Potassium voltage-gated channel subfamily KQT member 1 (Homo sapiens) (P51787 whole entry, looked up): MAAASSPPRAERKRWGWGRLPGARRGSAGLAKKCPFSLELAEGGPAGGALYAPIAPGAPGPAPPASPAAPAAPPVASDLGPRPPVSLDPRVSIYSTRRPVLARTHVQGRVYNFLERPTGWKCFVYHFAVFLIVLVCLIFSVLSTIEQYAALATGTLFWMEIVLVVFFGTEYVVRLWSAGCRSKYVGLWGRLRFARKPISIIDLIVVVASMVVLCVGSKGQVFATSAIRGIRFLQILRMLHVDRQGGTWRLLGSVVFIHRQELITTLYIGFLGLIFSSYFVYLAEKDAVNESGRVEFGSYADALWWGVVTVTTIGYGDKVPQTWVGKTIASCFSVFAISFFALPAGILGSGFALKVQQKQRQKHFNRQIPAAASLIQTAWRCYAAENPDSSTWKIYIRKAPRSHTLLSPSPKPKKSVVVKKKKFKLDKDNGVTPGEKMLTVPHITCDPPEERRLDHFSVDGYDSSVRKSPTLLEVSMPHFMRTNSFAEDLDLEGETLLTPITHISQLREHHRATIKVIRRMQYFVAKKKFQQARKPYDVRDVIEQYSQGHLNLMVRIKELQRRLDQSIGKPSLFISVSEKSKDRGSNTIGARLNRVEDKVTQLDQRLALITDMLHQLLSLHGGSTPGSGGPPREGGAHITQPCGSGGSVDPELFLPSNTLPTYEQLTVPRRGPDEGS
Summary of the method: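 Material: KCNQ1-expressing CHO cell line; Incubation: FluxOR dye loading 90 min, compound exposure 20 min, room temperature; Detection: FluxOR Tl+ flux fluorescence, 10 s baseline plus 110 s recording; Read-out: percent activation between buffer and R-L3 responses; Control set: buffer-only wells as 0% and R-L3 activator as 100%; Replication: duplicate wells per compound.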

[3] = target: Potassium voltage-gated channel subfamily KQT member 2 (Rattus norvegicus) (UniProt O88943); assay: rat KCNQ2 channel potentiation, selectivity assay for KCNQ1 potentiator project, KCNQ2-CHO-K1 cells (AID 493009;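 active = mean duplicate potentiation above the buffer control mean plus 5 SD of buffer wells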;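 also: assay conditions were tuned for KCNQ1 rather than KCNQ2 modulators; signal is max minus min fluorescence divided by baseline after thallium stimulus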); details: FluxOR thallium flux fluorescence, at 10 µM; hits give high values, scaled: buffer 0, activator control 100
Sequence of Potassium voltage-gated channel subfamily KQT member 2 (Rattus norvegicus) (O88943 whole entry, looked up): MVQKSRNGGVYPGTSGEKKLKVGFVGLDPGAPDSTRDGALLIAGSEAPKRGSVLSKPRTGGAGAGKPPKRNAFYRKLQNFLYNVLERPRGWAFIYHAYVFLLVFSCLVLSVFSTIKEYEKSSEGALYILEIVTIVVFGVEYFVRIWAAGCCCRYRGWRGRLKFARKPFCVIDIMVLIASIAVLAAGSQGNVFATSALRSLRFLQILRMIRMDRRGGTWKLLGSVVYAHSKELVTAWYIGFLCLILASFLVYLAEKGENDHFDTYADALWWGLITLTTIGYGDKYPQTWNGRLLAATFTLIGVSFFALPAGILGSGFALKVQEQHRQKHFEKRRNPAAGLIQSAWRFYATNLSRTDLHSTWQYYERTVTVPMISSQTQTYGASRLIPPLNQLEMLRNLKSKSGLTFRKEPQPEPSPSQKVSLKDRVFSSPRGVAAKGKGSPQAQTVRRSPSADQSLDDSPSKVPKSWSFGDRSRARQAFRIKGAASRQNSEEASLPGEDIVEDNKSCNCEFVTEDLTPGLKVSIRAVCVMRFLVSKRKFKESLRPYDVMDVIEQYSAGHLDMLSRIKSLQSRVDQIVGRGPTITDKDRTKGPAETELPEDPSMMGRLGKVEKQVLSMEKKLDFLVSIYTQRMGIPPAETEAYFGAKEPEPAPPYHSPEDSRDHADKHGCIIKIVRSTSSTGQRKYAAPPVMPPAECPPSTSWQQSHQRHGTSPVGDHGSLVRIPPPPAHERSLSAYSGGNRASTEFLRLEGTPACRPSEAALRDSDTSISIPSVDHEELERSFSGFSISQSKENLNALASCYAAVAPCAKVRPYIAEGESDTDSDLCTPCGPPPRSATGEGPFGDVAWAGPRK

[4] = target: Potassium voltage-gated channel subfamily KQT member 1 (Homo sapiens) (UniProt P51787); assay: KCNQ1 channel current potentiators, confirmation, orthogonal assay for KCNQ1 potentiator project, IonWorks patch clamp, KCNQ1-CHO cells (AID 493184;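 active = current rise at least 3 SD above the untreated control mean in each of two repeat wells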); details: automated patch clamp current, at 10 µM; hits give high values
Summary of the method: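 assay system = KCNQ1-expressing CHO cells | medium = external bath solution at pH 7.4 | probe or stimulus = 2,000 ms depolarization, -90 to +40 mV | compound dosing = 10 µM final, single point | measured by = automated voltage clamp, amphotericin B perforated patch | measure = percent current increase versus pre-compound level | replication = duplicates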

| Structure (SMILES) | activation [1] | potentiation [2] | potentiation [3] | outcome [4] | outcome [1] | outcome [2] | outcome [3] |
| --- | --- | --- | --- | --- | --- | --- | --- |
| CCC(C)CCCCCCCCCCC(=O)O (stereo not given) | 382% (active) | 318% (active) | 302% (active) | inactive |  |  |  |
| CN1CCC(Oc2ccccc2Sc2ccc(C(F)(F)F)cc2)CC1 |  |  |  | inactive | inactive | inactive | inactive |
| COC(=O)c1cccc(NC(=O)CSc2nncn2-c2ccccn2)c1 |  |  |  | inactive | inactive | inactive | inactive |
| COC(=O)c1c(NC(=S)Nc2ccccc2Cl)sc(C)c1C |  |  |  | inactive | inactive | inactive | inactive |
| Cc1ccc(/C(O)=C/C(=O)C(=O)NC23CC4CC(CC(C4)C2)C3)cc1 | 284% (active) | 167% (active) | 367% (active) | inactive |  |  |  |
| CCc1nnc(NC(=O)CSc2n[nH]c(-c3ccccc3O)n2)s1 |  |  |  | inactive | inactive | inactive | inactive |
| Cc1cc(NC(c2cccnc2)c2c(C)[nH]c3ccccc23)no1 (stereo not given) |  |  |  | inactive | inactive | inactive | inactive |
| Cn1c(=O)n(CCc2ccccc2)c2ccccc21 |  |  |  | inactive | inactive | inactive | inactive |
| O=C(NC(=S)N1CCN(c2ccccc2)CC1)c1c(F)cccc1F |  |  |  | inactive | inactive | inactive | inactive |
| Cc1ccc(Cl)cc1N1CCN(C(=O)c2ccc(CN3CCOCC3)cc2)CC1 |  |  |  | inactive | inactive | inactive | inactive |
| O=C(NCCN1CCOCC1)[C@H](Cc1ccccc1)N1C(=O)c2ccccc2C1=O |  | 26% (active) | 155% (active) | inactive | inactive |  |  |
| CC1CCN(c2ccccc2NC(=S)NC(=O)c2cccs2)CC1 | 139% (active) | 54% (active) |  | inactive |  |  | inactive |
| Clc1ccc(-c2csc(N3CCc4ccccc4C3)n2)cc1 |  |  |  | inactive | inactive | inactive | inactive |
| CC/C(=N\NC(=S)Nc1cccc(C)c1)c1ccccc1 |  | 104% (active) | 216% (active) | inactive | inactive |  |  |
| CCCn1c(SCN2C(=O)c3ccccc3C2=O)nc2cc(Cl)ccc2c1=O | 179% (active) | 39.5% (active) | 196% (active) | inactive |  |  |  |
| Cc1ccc(NC(=O)C(=O)NNC(=O)c2cccs2)cc1 | 337% (active) | 88.5% (active) | 326% (active) | inactive |  |  |  |
| COC(=O)c1ccc(CSc2ncnc3c2sc2nc(N4CCOCC4)c4c(c23)CCCC4)o1 |  |  |  | inactive | inactive | inactive | inactive |
| CCN(C(=S)NC(=O)c1ccccc1Br)C1CCCCC1 | 358% (active) | 124% (active) | 370% (active) | inactive |  |  |  |
| CCCSC(=S)c1c(C)[nH]n(-c2ccccc2)c1=O | 352% (active) | 165% (active) | 432% (active) | inactive |  |  |  |
| Cc1cc(Br)ccc1OCC(=O)NNC(=O)c1cnccn1 |  |  |  | inactive | inactive | inactive | inactive |

| Structure (SMILES) | activation [1] | potentiation [2] | potentiation [3] | outcome [4] | outcome [1] | outcome [2] | outcome [3] |
| --- | --- | --- | --- | --- | --- | --- | --- |
| CC(C)c1nc2oc3c(NCC4CCCO4)ncnc3c2c2c1COC(C)(C)C2 (stereo not given) |  |  |  | inactive | inactive | inactive | inactive |
| COc1ccc(C(=O)On2c(-c3ccc(Br)cc3)nc3ccccc3c2=O)cc1 |  |  |  | inactive | inactive | inactive | inactive |
| Cc1cc(C)c2ccc(C)[n+]([O-])c2c1O |  |  |  | inactive | inactive | inactive | inactive |
| CCOC(=O)c1sc(NC(=S)NC(=O)c2ccco2)nc1C | 142% (active) | 37% (active) | 157% (active) | inactive |  |  |  |
| Cn1cc(-c2nnnn2-c2ccccc2)c(=O)c2ccccc21 |  |  |  | inactive | inactive | inactive | inactive |
| CSc1ccc(/C=N/NC(=O)c2cccs2)cc1 |  |  |  | inactive | inactive | inactive | inactive |
| CC(/C=N/n1c(-c2ccc(Cl)cc2)n[nH]c1=S)=C\c1ccco1 |  | 28% (active) |  | inactive | inactive |  | inactive |
| C/C(=N\NC(=O)c1cccc(Br)c1)c1ccccn1 |  |  |  | inactive | inactive | inactive | inactive |
| COC(=O)C1CCCN1C(=O)COc1ccc(Cl)cc1Br (stereo not given) | 152% (active) |  | 158% (active) | inactive |  | inactive |  |
| CC(=O)CSc1ncnc2sc3c(c12)CCC(C)C3 (stereo not given) | 474% (active) | 154% (active) | 406% (active) | inactive |  |  |  |
| CCCc1cc2c(=O)c(-c3ccccn3)c(C)oc2cc1O |  |  |  | inactive | inactive | inactive | inactive |
| COc1ccccc1-c1cc(C(=O)Nc2cccnc2)no1 | 314% (active) | 112% (active) | 398% (active) | inactive |  |  |  |
| CCOc1ccc2[nH]c(=O)c(CN(Cc3ccc(C)cc3)C(=O)N3CCCC3)cc2c1 |  |  |  | inactive | inactive | inactive | inactive |
| CCCCOc1ccc(C(=O)Oc2ccc(C)nc2)cc1 |  |  |  | inactive | inactive | inactive | inactive |
| Cc1cc(/C=N/NC(=O)c2cccs2)c(C)n1-c1ccccc1 |  |  |  | inactive | inactive | inactive | inactive |
| CCOc1ccccc1C1CC(=O)Nc2cc3c(cc21)OCCO3 (stereo not given) |  |  |  | inactive | inactive | inactive | inactive |
| O=C(NC(=S)N1CCCc2ccccc21)c1ccccc1 |  |  | 148% (active) | inactive | inactive | inactive |  |
| CC(=O)c1c(C)[nH]c(C(=O)Nc2cccc(C(F)(F)F)c2)c1C |  |  |  | inactive | inactive | inactive | inactive |
| CC(=O)N(C)c1ccc(NC(=O)Cc2cccc3ccccc23)cc1 |  |  |  | inactive | inactive | inactive | inactive |
| Cc1cccc(C(=O)NC(=S)NNC(=O)COc2ccc(Cl)cc2)c1 | 140% (active) | 52% (active) | 186% (active) | inactive |  |  |  |

| Structure (SMILES) | activation [1] | potentiation [2] | potentiation [3] | outcome [4] | outcome [1] | outcome [2] | outcome [3] |
| --- | --- | --- | --- | --- | --- | --- | --- |
| O=Cc1c(F)cccc1N1CCCC1 |  |  | 150% (active) | inactive | inactive | inactive |  |
| COc1cccc(C(=O)NNC(=O)C(=O)Nc2ccc(C)cc2)c1 | 206% (active) | 92% (active) | 308% (active) | inactive |  |  |  |
| COc1ccc(C(=O)c2cc([N+](=O)[O-])ccc2N2CCOCC2)cc1 |  |  |  | inactive | inactive | inactive | inactive |
| Cc1csc(N/N=C/c2ccc([N+](=O)[O-])cc2)n1 |  | 46% (active) | 158% (active) | inactive | inactive |  |  |
| CSc1nccc(-c2nn(-c3ccc(C)cc3)ccc2=O)n1 |  |  |  | inactive | inactive | inactive | inactive |
| O=C(COc1ncnc2ccc(Br)cc12)Nc1ccc(N2CCOCC2)cc1 |  |  |  | inactive | inactive | inactive | inactive |
| CCC1(c2ccc(Cl)cc2)NC(=S)N(c2ccccc2)N1 (stereo not given) | 405% (active) | 150% (active) | 375% (active) | inactive |  |  |  |
| CC(=O)N[C@H]1[C@H](OC2CCCCC2)O[C@H](COC(C)=O)[C@@H](OC(C)=O)[C@@H]1OC(C)=O |  |  |  | inactive | inactive | inactive | inactive |
| CCCc1cc(=O)n2[nH]c(C)c(-c3ccc(Cl)cc3)c2n1 | 180% (active) | 23% (active) | 172% (active) | inactive |  |  |  |
| CC(=O)c1c(N2CCOCC2)[nH]c(-c2ccccc2)nc1=S | 202% (active) | 66.5% (active) | 204% (active) | inactive |  |  |  |
| O=C(NC(=S)N1CCc2ccccc21)c1ccc(Br)o1 | 400% (active) | 124% (active) | 440% (active) | inactive |  |  |  |
| CC(=O)Nc1cc(NC(C)=O)cc(C(=O)OC(C)C(=O)Nc2ccc(S(=O)(=O)N3CCCC3)cc2)c1 (stereo not given) | 224% (active) | 54% (active) | 216% (active) | inactive |  |  |  |
| CN(C)CCNC(=O)c1ccc2c(=O)n(Cc3ccc(Cl)cc3)c(=S)[nH]c2c1 |  | 25% (active) | 149% (active) | inactive | inactive |  |  |
| C=CCn1c(O)c(N=NC(=S)Nc2cccc(OC)c2)c2ccccc21 | 186% (active) | 85.5% (active) | 271% (active) | inactive |  |  |  |
| CN(Cc1cn[nH]c1-c1ccc2c(c1)OCO2)C1CCOCC1 |  |  |  | inactive | inactive | inactive | inactive |
| CCOC(=O)CN1C(=O)N(CC)C(C)=C(C(=O)OC)[C@@H]1c1ccccc1 |  |  |  | inactive | inactive | inactive | inactive |
| COc1ccc2cc(CCNC(=O)C3CCCC3)c(=O)[nH]c2c1 |  |  |  | inactive | inactive | inactive | inactive |
| CCOC(=S)NC(=O)c1sc2ccccc2c1Cl | 398% (active) | 122% (active) | 404% (active) | inactive |  |  |  |
| O=C(O)c1ccc2c(c1)C(=O)N(Cc1ccccc1)C2=O |  |  |  | inactive | inactive | inactive | inactive |
| COc1ccc(C(=O)CSc2nnc(CNC(=O)c3ccc(OC)cc3)n2C)cc1 |  | 21% (active) |  | inactive | inactive |  | inactive |
